RGS4 act = RGS4 potentiators or activators, primary screen, cell-based, HEK293 M3R inducible RGS4, calcium flux. 0.92% of 310,000 active. AID 463111, 2010. carbachol calcium flux Fluo4; hits give low values. B-score at 10 µM;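 active = B-score of the integrated calcium signal more than 4 SD below the library mean, with starting fluorescence not abnormally high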;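 note: negative B-score means reduced calcium response which marks RGS4 activation or potentiation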
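Detection: kinetic calcium fluorescence imaging with Fluo4-AM dye, 2 µM / Material: HEK293 cells with stable M3R and inducible RGS4 / Schedule: recording 10 s baseline at 1 Hz, 100 s post-agonist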
MrgX1 PAM = positive allosteric modulators of MrgX1, primary screen, HEK293 cells, Fluo-4 calcium flux. 0.63% of 310,000 active. Mas-related G-protein coupled receptor member X1 (Homo sapiens), Q96LB2. B-score at 10 µM. AID 588675, 2011. FDSS; hits give high values;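 active = plate-corrected calcium response at least 3 library SD above typical, normal starting fluorescence, not activating the receptor alone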;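 note: compound read alongside a low EC10 to EC30 dose of BAM8-22 agonist; peak minus trough fluorescence over baseline measured at the second addition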
Target sequence (Q96LB2 whole entry, looked up): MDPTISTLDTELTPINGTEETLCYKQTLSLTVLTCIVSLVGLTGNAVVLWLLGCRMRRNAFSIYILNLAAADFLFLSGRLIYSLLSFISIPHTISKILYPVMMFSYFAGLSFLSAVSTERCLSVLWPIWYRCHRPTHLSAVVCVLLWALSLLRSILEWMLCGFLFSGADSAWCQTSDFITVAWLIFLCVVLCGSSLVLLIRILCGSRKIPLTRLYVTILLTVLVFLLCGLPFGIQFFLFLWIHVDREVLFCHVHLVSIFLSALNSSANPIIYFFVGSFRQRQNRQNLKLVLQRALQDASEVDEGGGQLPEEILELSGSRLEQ
MrgX1 agonist = agonists of human MrgX1 receptor, primary screen, HEK293 cells, Fluo-4 calcium flux; 0.44% of 310,000 active; Fluo-4 calcium fluorescence, agonist mode; hits give high values; B-score at 10 µM;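 active = calcium response B-score plate-corrected fluorescence ratio at least 3 library SD, with starting fluorescence B-score inside 5 SD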
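Material: MrgX1-expressing HEK293 cells; input: 15,000 cells per well; doses: test compound given as first of three sequential additions; schedule: overnight plating before 1 h dye loading; technique: Fluo-4 NW calcium-flux fluorescence, kinetic read; evaluation: baseline-normalised fluorescence change ratio, B-scored; control set: plate-wise positive and negative controls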
RGS4 inh = RGS4 inhibitors, primary screen, cell-based, HEK293 M3R inducible RGS4, calcium flux. 0.45% of 310,000 active. Fluo-4 calcium flux; hits give high values; triggered by carbachol at its EC20. B-score at 10 µM. Regulator of G-protein signaling 4 (Homo sapiens), P49798. AID 463165, 2010;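 active = B-score, a plate-corrected calcium signal, over three deviations above library mean, with baseline fluorescence within five deviations of library mean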;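 note: RGS4 expression induced by doxycycline in cells with stable M3 receptor; B-score is computed from the integrated fluorescence ratio over baseline after carbachol; higher B-score means a larger calcium signal and so more RGS4 inhibition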
Target sequence (P49798 whole entry, looked up): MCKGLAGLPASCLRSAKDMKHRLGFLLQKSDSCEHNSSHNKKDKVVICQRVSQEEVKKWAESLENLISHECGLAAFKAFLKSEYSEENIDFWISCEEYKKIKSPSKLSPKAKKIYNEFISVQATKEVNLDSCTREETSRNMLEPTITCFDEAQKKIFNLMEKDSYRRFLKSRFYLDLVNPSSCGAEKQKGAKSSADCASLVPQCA
MrgX1 antag = antagonists of human MrgX1 receptor, primary screen, HEK293 cells, Fluo-4 calcium flux. B-score at 10 µM. BAM8-22 antagonism; hits give low values. Mas-related G-protein coupled receptor member X1 (Homo sapiens), Q96LB2. AID 588676, 2011. 1.3% of 310,000 active;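 active = calcium-response B-score plate-corrected more than 3 library SD below zero, starting fluorescence within 5 deviations, no agonist response on first addition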;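 note: peak minus trough fluorescence over baseline after final BAM8-22 challenge near maximal dose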
Numbers stand for hits; 0 = inactive; - = not tested or not shown. Most compounds without a hit are left out; they make up all but 3.5% or so of the library.

SMILES	RGS4 act	MrgX1 PAM	MrgX1 agonist	RGS4 inh	MrgX1 antag
CCOc1cc2[nH]c(=O)n(CCCC(=O)N(C)Cc3ccccc3)c(=O)c2cc1OCC	0	7.92	0	0	0
CCCC(C(=O)NCCC(C)C)N(Cc1ccccc1)C(=O)c1snc(C(N)=O)c1N (stereo not given)	0	0	0	0	0
CCOc1cc(CNCCSc2nnnn2C)cc(Br)c1OCc1ccccc1F	0	0	0	0	-4.7
CCCOc1ccc(NC(=O)Cc2ccc(S(=O)(=O)N3CCOCC3)s2)cc1OCCC	0	0	0	0	-4.7
COc1ccc(-c2cc(C)no2)cc1S(=O)(=O)N1CCOc2ccc(C)cc21	0	0	0	0	0
O=C(NNC(=O)c1cc(Cl)ccc1O)c1cccc(S(=O)(=O)N2CCOCC2)c1	0	0	0	0	-4.8
CCc1nn(CC(=O)NCCc2ccc(S(N)(=O)=O)cc2)c(=O)c2cc3sccc3n12	0	0	0	0	0
N#C/C(=C\c1ccc(O)c(O)c1)S(=O)(=O)c1ccccc1	0	14	0	0	0
Cc1cc(=O)[nH]c(SCc2nnnn2-c2ccc(Cl)cc2)n1	0	0	0	0	0
CN1CCCCC1CCN1c2ccccc2Sc2ccc(S(C)=O)cc21 (stereo not given)	-7.3	0	0	0	0
O=[N+]([O-])c1ccc(NC(=S)NCc2ccc(F)cc2)cc1	0	0	27	0	0
CC(C)(C)c1cc(CCC(=O)NNC(=S)NC(=O)c2ccccc2)cc(C(C)(C)C)c1O	0	0	50	0	0
COc1ccc(C(=O)CCN2CCN(c3ccccc3OC)CC2)cc1	0	0	0	0	0
CC(C)c1ccc(OCC(=O)NC2CC(C)(C)NC(C)(C)C2)c(Br)c1	0	0	0	0	0
O=C(Cn1c(=O)n(-c2ccccc2)c(=O)n1CC(=O)N1CCCCC1)N1CCCCC1	0	0	36	0	0
Cc1ccc(-c2nc3ccccn3c2Nc2ccccc2)o1	0	0	0	0	0
O=C(Nc1nccs1)c1ccc[nH]c1=O	0	0	0	0	0
Cc1cccc(CCN(CC(=O)NCc2ccc(F)cc2)C(=O)c2csnn2)c1	0	0	0	0	0
O=C(Cc1c(F)c(F)c(F)c(F)c1F)Nc1nc(-c2ccccc2)cs1	-7.1	0	0	0	0
O=C(CSc1nnc(Cc2ccc3c(c2)OCO3)n1C1CCCCC1)NC1CCCC1	0	0	0	0	0
Cc1cc(C(=O)Nc2ccc3c(c2)OCO3)cs1	0	0	0	0	0
CC1CCCCN1C(=O)c1c([N+](=O)[O-])cnn1C (stereo not given)	0	0	0	0	-9.2
CCn1c2ccccc2c2cc(CN3CCN(S(=O)(=O)CC)CC3)ccc21	0	0	0	0	0
Cn1c(=O)oc2cc(S(=O)(=O)NCCC(=O)NCc3ccc(F)cc3)ccc21	0	0	0	0	0
CCOc1ccc(CSC2=NCCN2)cc1[N+](=O)[O-]	0	0	0	0	0
SMILES	RGS4 act	MrgX1 PAM	MrgX1 agonist	RGS4 inh	MrgX1 antag
O=C(Oc1ccc2ccc(O)cc2c1)c1ccccc1Cl	0	0	0	0	0
COc1ccc2c(c1)c(C(O)CN1CCN(Cc3ccc4c(c3)OCO4)CC1)c(C)n2C (stereo not given)	0	0	0	0	0
Cn1c(=O)c([N+](=O)[O-])c(NCC(O)c2ccccc2)c2ccccc21 (stereo not given)	0	0	0	0	-5.7
O=C(CSc1ccccc1)NN1C(=O)c2ccccc2C1=O	0	0	0	0	0
CN(C)c1ccc(/C=C2\N=C(c3ccc(Cl)c([N+](=O)[O-])c3)NC2=O)cc1	0	0	0	0	-6.9
O=[N+]([O-])c1ccccc1COc1ccc(Cl)c2cccnc12	0	0	0	0	0
O=C1COc2ccccc2N1Cc1c(F)cccc1Cl	0	0	0	0	0
CCOC(=O)c1ccc(Nc2nc(-c3cccnc3)nc3ccccc23)cc1	-7.1	0	0	0	0
CSc1nc(SCC(=O)O)c2sc3nc(-c4ccccc4)c4c(c3c2n1)CCC4	0	-	-	0	-
CCc1ccc(/C=N\NC(=O)c2ccc(Br)o2)s1	0	0	0	0	-4.9
CCOCCCNc1nc2c(C)cccn2c(=O)c1/C=C1\SC(=S)N(CC(C)C)C1=O	0	0	0	0	-6.82
Cc1cc(C)c2c(=O)n(CC(=O)NCCCN3CCN(c4ccccc4F)CC3)sc2n1	-9.6	0	0	0	0
CN=c1scc(-c2ccccc2F)n1/N=C/c1ccc[nH]1	0	7	0	0	0
CC1(C)CC(=O)C(C2C3=C(CC(C)(C)CC3=O)Oc3c(Br)cc(Br)cc32)=C(O)C1 (stereo not given)	0	0	52.2	0	0
COc1ccc(-c2cc(=O)c3c(O)c(OC)c(O)cc3o2)cc1	0	0	0	0	0
O=C1N=C(N2CCc3ccccc3C2)S/C1=C\c1cccc(O)c1	-8.3	0	0	0	0
O=C(c1cc(=O)[nH]c2ccccc12)N(Cc1nnc(-c2ccccc2Cl)o1)C1CC1	0	0	0	0	0
Cc1ccc(S(=O)(=O)CC(=O)Nc2nc(-c3ccccc3)cs2)cc1	0	0	0	0	0
O=C1S/C(=C\c2ccc(N3CCOCC3)o2)C(=O)N1Cc1c(F)cccc1Cl	0	0	56.2	0	0
COCCn1c(SCC(=O)N(C(C)C)C(C)C)nnc1-c1cc2ccccc2cc1O	0	6.6	0	0	0
CC(Cc1cccs1)NC(=O)Nc1ccc(F)cc1 (stereo not given)	0	0	0	0	0
CCCCCC(=O)Nc1cccc(C2=NOC3(C2)C[C@@H](C(N)=O)N(C(=O)c2cc([N+](=O)[O-])cc([N+](=O)[O-])c2)C3)c1 (stereo not given in full)	0	0	0	0	-6.1
CC1=NOC(=O)/C1=C/c1ccc(-c2ccc(Cl)cc2)o1	-	0	46	-	0
COc1ccc(S(=O)(=O)N2CCCC(C(=O)N3CCOCC3)C2)cc1C (stereo not given)	0	0	0	0	0
CCC(C)NCCCOc1c(C)cc(C)cc1Br (stereo not given)	0	0	0	0	0
COc1ccc(OC)c(Nc2cc(C(=O)NCCCN3CCOCC3)c3ccccc3n2)c1	0	0	0	0	-5.7

Bioassay records as filed in PubChem.
